A selection: hits, their analogues and other compounds. The true share with any hit is near 3.2%.
Cneo AK release: Cryptococcus neoformans lysis via adenylate kinase release. AID 651654. C. neoformans lysis, adenylate kinase release luminescence, 4 h; normalised: neutral wells 0, clomiphene wells 100. 360,000 compounds, 0.2% hits. lysis activity, % at 15 µM;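 active = mean lysis activity across replicates of at least 80%, whatever share of replicates individually reach that level; inactive = mean lysis activity below 80%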
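Assay system: Cryptococcus neoformans yeast cells / Dosing: single-point compound dose / Timing: 4 h at 37 °C static, read 1 h later / Measured by: luminescence of released adenylate kinase using an AK detection reagent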
S100A4 inh HTS: S100A4-myosin IIA interaction inhibition; inhibition, % at 10.7 µM; S100A4/TAMRA-MyoIIA peptide fluorescence polarization; 360,000 compounds, 0.14% hits; P26447; AID 652163;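 active = mean inhibition of at least 70% across replicates, with every replicate also reaching that level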
Target sequence (P26447 whole entry, looked up): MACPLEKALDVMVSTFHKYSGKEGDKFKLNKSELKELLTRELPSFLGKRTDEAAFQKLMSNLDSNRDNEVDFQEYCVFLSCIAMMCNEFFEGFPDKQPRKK
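Test system: S100A4 monomer protein. Medium: HEPES buffer with Ca2+, pH 7.2. Reagent: fluorescent myosin IIA peptide, 5 nM. Compound dosing: single-point compound testing. Timing: 5 min between mix addition and reading. Benchmarks: DMSO neutral and TFP positive wells.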
MLL AF4-AF9 inh: blocks AF4 peptide binding to human AF9; P42568; AlphaScreen, biotin-AF4 peptide binding to FLAG-AF9; inhibition, % at 10 µM; 350,000 compounds, 0.47% hits; AID 651704;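 active = every replicate reaching a set inhibition limit, whatever the replicate mean, cut at about 25% in these data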
Target sequence (P42568 whole entry, looked up): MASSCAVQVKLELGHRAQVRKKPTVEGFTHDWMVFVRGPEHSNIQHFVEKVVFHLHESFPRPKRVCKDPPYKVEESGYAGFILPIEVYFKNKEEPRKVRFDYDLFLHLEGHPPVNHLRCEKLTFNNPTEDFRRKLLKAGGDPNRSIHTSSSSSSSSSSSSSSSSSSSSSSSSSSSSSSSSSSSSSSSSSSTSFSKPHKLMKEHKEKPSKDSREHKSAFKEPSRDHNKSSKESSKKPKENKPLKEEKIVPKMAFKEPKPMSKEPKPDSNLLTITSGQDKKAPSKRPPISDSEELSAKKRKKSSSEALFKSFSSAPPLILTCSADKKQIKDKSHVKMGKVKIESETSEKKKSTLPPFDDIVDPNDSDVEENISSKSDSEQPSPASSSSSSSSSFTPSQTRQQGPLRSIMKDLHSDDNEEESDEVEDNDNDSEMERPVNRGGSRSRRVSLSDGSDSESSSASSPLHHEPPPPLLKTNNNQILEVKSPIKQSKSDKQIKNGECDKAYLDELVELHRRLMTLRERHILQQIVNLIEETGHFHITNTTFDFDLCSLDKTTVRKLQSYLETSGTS
DENV2 CPE rescue: DENV2-induced cell death inhibition; CPE inhibition, % at 9.99 µM; DENV2-infected cells, cytopathic effect rescue, plate reader; 350,000 compounds, 1.7% hits; in the data active = CPE inhibition above about 20%, passing the limit was not always enough; tested in BHK-21 cells
rRNA inh HTS: inhibits bacterial ribosomal RNA function over humanized ribosomes. E. coli WT GFP vs humanized-ribosome RFP mutants, fluorescence, 24 h; stronger effect = lower value; DMSO median 0, no signal -100. GFP signal change (wild-type ribosome), % (no concentration beside the values). 350,000 compounds, 1.6% hits. AID 720706;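 active = significant combined selectivity score with lowered wild-type GFP, culture density cut under 30%, mutant RFP and density less affected; inactive = any of these conditions unmet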
PfHsp90 yeast 2: growth inhibition of yeast expressing Plasmodium Hsp90; S. cerevisiae expressing PfHsp90, BacTiter-Glo ATP, 48 h; yeast lacking PDR1 and PDR3 efflux regulators; 310,000 compounds, 0.32% hits; inhibition, % at 9.4 µM;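 active = every replicate shows inhibition above about 80%, whatever the replicate mean, limit read from the data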
Numbers stand for hits.

COc1ccc(/C=C2\CCC/C(=C\C=N\N(C)C)C2=O)cc1 was read as S100A4 inh HTS inactive, MLL AF4-AF9 inh inactive, DENV2 CPE rescue inactive, rRNA inh HTS -20 and PfHsp90 yeast 2 inactive.
C#C[C@]1(O)CCC2C3CCC4=CC(=O)CC[C@@H]4C3CC[C@@]21C (some centres not stated) was read as Cneo AK release inactive, S100A4 inh HTS inactive, MLL AF4-AF9 inh inactive, DENV2 CPE rescue inactive and PfHsp90 yeast 2 inactive.
Screening COc1ccccc1N(CC(=O)NCCSCc1ccccc1)S(=O)(=O)c1ccc(C)cc1 returned Cneo AK release inactive, S100A4 inh HTS inactive, MLL AF4-AF9 inh inactive, DENV2 CPE rescue inactive, rRNA inh HTS inactive and PfHsp90 yeast 2 inactive.
`CO[C@H]1CN(C)C(=O)c2cc(NC(=O)Nc3ccc(C(F)(F)F)cc3)ccc2OC[C@H](C)NC[C@H]1C` gave Cneo AK release inactive, S100A4 inh HTS 136, MLL AF4-AF9 inh inactive, DENV2 CPE rescue inactive and rRNA inh HTS inactive.
`CCCN1C[C@@H](C)[C@@H](OC)CN(C)C(=O)c2ccc(NS(=O)(=O)c3cn(C)cn3)cc2OC[C@H]1C` gave Cneo AK release inactive, S100A4 inh HTS inactive, MLL AF4-AF9 inh inactive, DENV2 CPE rescue inactive and rRNA inh HTS inactive.
CCN(CC)C(=O)C1CCN(Cc2cccc(OCc3ccccc3)c2)CC1 was read as Cneo AK release inactive and PfHsp90 yeast 2 inactive.
O=C(/C=C/c1ccccc1)Nc1ccc2c(c1)C(=O)NC2=O was read as Cneo AK release inactive, S100A4 inh HTS inactive, MLL AF4-AF9 inh 50, DENV2 CPE rescue inactive, rRNA inh HTS inactive and PfHsp90 yeast 2 inactive.
CC(C)C(=O)Nc1c(C(=O)N2CCN(c3ncccn3)CC2)oc2ccccc12 was read as Cneo AK release inactive, S100A4 inh HTS inactive, MLL AF4-AF9 inh inactive, DENV2 CPE rescue inactive, rRNA inh HTS inactive and PfHsp90 yeast 2 inactive.
Screening CO[C@H]1CN(C)C(=O)c2cc(NC(=O)NC(C)C)ccc2OC[C@@H](C)N(C)C[C@@H]1C returned Cneo AK release inactive, S100A4 inh HTS inactive, MLL AF4-AF9 inh inactive, DENV2 CPE rescue inactive and rRNA inh HTS inactive.
For O=S(=O)(N[C@@H]1CC[C@H](CCn2cc(C3(O)CCCC3)nn2)O[C@H]1CO)c1ccccc1 the results were Cneo AK release inactive, S100A4 inh HTS inactive, MLL AF4-AF9 inh inactive, DENV2 CPE rescue inactive and rRNA inh HTS inactive.
For Cc1cc(C)n(-c2nc(NC(C)(C)C)nc(NC(C)(C)C)n2)n1 the results were PfHsp90 yeast 2 inactive.
COc1ccc(C(=O)OCc2c(-c3cccc(OC)c3)ncc3ccccc23)cc1 was read as Cneo AK release inactive, S100A4 inh HTS inactive, MLL AF4-AF9 inh inactive, DENV2 CPE rescue 21.9, rRNA inh HTS inactive and PfHsp90 yeast 2 inactive.
Screening Cc1cc2ccccn2c1C(=O)c1ccc(NN)c([N+](=O)[O-])c1 returned Cneo AK release inactive, S100A4 inh HTS inactive, MLL AF4-AF9 inh inactive, DENV2 CPE rescue inactive, rRNA inh HTS inactive and PfHsp90 yeast 2 inactive.
`Cc1ccccc1S(=O)(=O)NCC[C@@H]1CC[C@@H](NC(=O)C2CCCCC2)[C@@H](CO)O1` gave Cneo AK release inactive, S100A4 inh HTS inactive, MLL AF4-AF9 inh inactive, DENV2 CPE rescue 27 and rRNA inh HTS inactive.
Screening CCCNC(=O)N[C@@H]1CC[C@H](CC(=O)NC2CCCCC2)O[C@H]1CO returned Cneo AK release inactive, S100A4 inh HTS inactive, MLL AF4-AF9 inh inactive, DENV2 CPE rescue inactive and rRNA inh HTS inactive.
`C[C@H](CO)N1C[C@H](C)[C@H](CN(C)Cc2ccc3c(c2)OCO3)Oc2ccc(NC(=O)CCCCCC(=O)Nc3ccccc3N)cc2CC1=O` gave Cneo AK release inactive, S100A4 inh HTS inactive, MLL AF4-AF9 inh inactive, DENV2 CPE rescue 25 and rRNA inh HTS inactive.
`CCN(CC)S(=O)(=O)c1ccc(-c2csc(C)n2)s1` gave Cneo AK release inactive, S100A4 inh HTS inactive, DENV2 CPE rescue inactive, rRNA inh HTS inactive and PfHsp90 yeast 2 inactive.
Screening C[C@@H]1CN([C@@H](C)CO)C(=O)c2cc(NS(=O)(=O)c3ccc(F)cc3)ccc2O[C@@H](C)CCCCO[C@@H]1CN(C)Cc1ccc2c(c1)OCO2 returned Cneo AK release 99.2, S100A4 inh HTS inactive, MLL AF4-AF9 inh inactive, DENV2 CPE rescue inactive and rRNA inh HTS inactive.
For CCCNC(=O)N1CC2(C1)[C@@H](c1ccccc1)[C@H](CO)N2C(=O)C1CCC1 the results were S100A4 inh HTS inactive, MLL AF4-AF9 inh inactive, DENV2 CPE rescue inconclusive and rRNA inh HTS inactive.
For NC(=Nc1nc(-c2ccccn2)cc2ccccc12)c1ccccn1 the results were S100A4 inh HTS inactive, MLL AF4-AF9 inh inactive, DENV2 CPE rescue inactive, rRNA inh HTS inactive and PfHsp90 yeast 2 142.
`COCCNC(=O)C[C@@H]1C[C@@H]2c3cc(NC(=O)C4CCOCC4)ccc3O[C@@H]2[C@@H](CO)O1` gave Cneo AK release 98, S100A4 inh HTS inactive, MLL AF4-AF9 inh inactive, DENV2 CPE rescue inactive and rRNA inh HTS inactive.
Screening Nc1ccccc1C(O)(Cc1ccccc1)c1ccccc1 (configuration not stated) returned Cneo AK release inactive, S100A4 inh HTS inactive, MLL AF4-AF9 inh inactive, DENV2 CPE rescue 36.4, rRNA inh HTS inactive and PfHsp90 yeast 2 inactive.
For CCCNC(=O)N1CC2(C1)[C@H](c1ccccc1)[C@H](CO)N2C(=O)C1CC1 the results were S100A4 inh HTS inactive, MLL AF4-AF9 inh inactive, DENV2 CPE rescue inactive and rRNA inh HTS inactive.
C[C@@H]1CCCCO[C@@H](CN(C)Cc2ccc(Cl)c(Cl)c2)[C@H](C)CN([C@@H](C)CO)C(=O)c2cc(NC(=O)Nc3ccccc3)ccc2O1 was read as Cneo AK release inactive, S100A4 inh HTS inactive, MLL AF4-AF9 inh inactive, DENV2 CPE rescue 32.5 and rRNA inh HTS inactive.
O=C(CN1CCOCC1)NCC[C@@H]1CC[C@@H](NC(=O)Cc2ccccn2)[C@@H](CO)O1 was read as Cneo AK release inactive, S100A4 inh HTS inactive, MLL AF4-AF9 inh inactive, DENV2 CPE rescue inactive and rRNA inh HTS inactive.
CCCc1cc(=O)oc2c3c(cc(OCC(=O)NCC4CCC(C(=O)O)CC4)c12)OC(C)(C)CC3 (configuration not stated) was read as Cneo AK release inactive, S100A4 inh HTS inactive, MLL AF4-AF9 inh inactive, DENV2 CPE rescue inactive, rRNA inh HTS -39.2 and PfHsp90 yeast 2 inactive.
Screening N/C(=N\OC(=O)CC(c1ccccc1)c1ccccc1)c1cccnc1 returned S100A4 inh HTS inactive, MLL AF4-AF9 inh inactive, DENV2 CPE rescue inactive, rRNA inh HTS -19.5 and PfHsp90 yeast 2 inactive.
Screening COc1cc(CNc2ncc(-c3ccc(Br)cc3)n2C)cc(OC)c1O returned Cneo AK release inactive, S100A4 inh HTS inactive, MLL AF4-AF9 inh 25, DENV2 CPE rescue inactive, rRNA inh HTS inactive and PfHsp90 yeast 2 inactive.
`COc1ccc(S(=O)(=O)NC2CC3CCC2C3)cc1Br` (configuration not stated) gave Cneo AK release inactive, S100A4 inh HTS inactive, MLL AF4-AF9 inh inactive, DENV2 CPE rescue inactive, rRNA inh HTS inactive and PfHsp90 yeast 2 114.

Bioassay records as filed in PubChem BioAssay.
